In ChEMBL document CHEMBL1155459, “On-bead screening of a combinatorial fumaric acid derived peptide library yields antiplasmodial cysteine protease inhibitors with unusual peptide sequences” (J Med Chem, 2009) one finds inhibition data, which are given here for 21 compounds.

Test [1] in a line: Inhibition of Plasmodium falciparum falcipain-2 after 12 hrs by fluorescence spectroscopy-based on-bead assay. As to conditions: concentration not given here. Details: concentration or dose not given beside the values. A digest of the protocol: (§1)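 Library members on resin (PEGA, theoretical loading 0.40 mmol/g; added as DMSO suspension, 0.64 mM final inhibitor) preincubated with enzyme 12 h, then Cbz-Phe-Arg-AMC 40 μM added; AMC release followed by fluorescence (ex 380/em 460 nm). Kinetics compared with inhibitor-free amino-PEGA resin.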

The target of test [2] is Rhodesain (Trypanosoma brucei rhodesiense) (UniProt Q95PM0). Description: Inhibition of Trypanosoma brucei rhodesiense rhodesain after 12 hrs by fluorescence spectroscopy-based on-bead assay. Details: concentration or dose not given beside the values. As to conditions: concentration not given here. The gist of the method:
as §1

SMILES strings stand for the structures. Square brackets hold non-standard residues; d marks the D form. Peptide text beside a SMILES is read from it. * marks the point of attachment. Fumaroyl(GlyGlyPheOH) = O=C(/C=C/C(=O)*)NCC(=O)NCC(=O)N[C@@H](Cc1ccccc1)C(=O)O; Chg = N[C@H](C(=O)O)C1CCCCC1; Dap = NC[C@H](N)C(=O)O

Chain of Rhodesain (Trypanosoma brucei rhodesiense) (Q95PM0 1-450): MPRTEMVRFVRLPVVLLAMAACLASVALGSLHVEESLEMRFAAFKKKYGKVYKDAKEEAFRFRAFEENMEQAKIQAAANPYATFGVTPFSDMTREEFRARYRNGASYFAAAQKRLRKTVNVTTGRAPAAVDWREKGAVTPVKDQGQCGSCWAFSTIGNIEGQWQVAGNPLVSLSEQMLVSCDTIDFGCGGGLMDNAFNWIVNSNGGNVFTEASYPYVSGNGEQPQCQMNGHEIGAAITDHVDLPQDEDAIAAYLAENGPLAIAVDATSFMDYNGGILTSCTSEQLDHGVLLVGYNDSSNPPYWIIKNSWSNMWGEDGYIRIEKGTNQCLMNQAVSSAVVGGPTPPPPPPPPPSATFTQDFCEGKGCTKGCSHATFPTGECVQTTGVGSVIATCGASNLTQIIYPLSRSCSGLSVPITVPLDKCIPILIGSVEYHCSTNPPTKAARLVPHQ

What is called inhibition is the relative decrease from the control value, in per cent. Regarding `CC(C)[C@H](NC(=O)[C@@H](NC(=O)[C@@H](NC(=O)[C@H](CCC(N)=O)NC(=O)/C=C/C(=O)N[C@@H](C)C(=O)NCC(=O)N[C@@H](Cc1ccccc1)C(=O)O)C1CCCCC1)C(C)C)C(N)=O` (HELM PEPTIDE1{[C[C@H](NC(=O)/C=C/C(=O)[*:2])C(=O)NCC(=O)N[C@@H](Cc1ccccc1)C(=O)O].Q.[O=C([C@@H](N[*:1])C1CCCCC1)[*:2]].V.V.[am]}$$$$V2.0), the inhibition came out at 47% in test [1] and 43% in test [2].
For `CC[C@H](C)[C@H](NC(=O)[C@H](CC(N)=O)NC(=O)/C=C/C(=O)N[C@@H](C)C(=O)NCC(=O)N[C@@H](Cc1ccccc1)C(=O)O)C(=O)N[C@H](C(=O)N[C@H](C(N)=O)C(C)C)C(C)C` (HELM PEPTIDE1{[C[C@H](NC(=O)/C=C/C(=O)[*:2])C(=O)NCC(=O)N[C@@H](Cc1ccccc1)C(=O)O].N.I.V.V.[am]}$$$$V2.0), in that order: 33% and 21%.
Consider `CC(C)C[C@H](NC(=O)[C@H](C)NC(=O)/C=C/C(=O)NCC(=O)NCC(=O)N[C@@H](Cc1ccccc1)C(=O)O)C(=O)N[C@H](C(=O)N[C@H](C(N)=O)C(C)C)C(C)C` (HELM PEPTIDE1{[O=C(/C=C/C(=O)[*:2])NCC(=O)NCC(=O)N[C@@H](Cc1ccccc1)C(=O)O].A.L.V.V.[am]}$$$$V2.0), for which the inhibition in test [1] stood at 29%; in test [2], 55%.
On the same counts, the results for `CC(C)[C@H](NC(=O)[C@H](C)NC(=O)[C@H](Cc1ccccc1)NC(=O)[C@H](CCC(N)=O)NC(=O)/C=C/C(=O)N[C@@H](C)C(=O)NCC(=O)N[C@@H](Cc1ccccc1)C(=O)O)C(N)=O` (HELM PEPTIDE1{[C[C@H](NC(=O)/C=C/C(=O)[*:2])C(=O)NCC(=O)N[C@@H](Cc1ccccc1)C(=O)O].Q.F.A.V.[am]}$$$$V2.0) are 25% and 30%.
For `CC(C)[C@H](NC(=O)[C@@H](NC(=O)[C@@H](NC(=O)[C@H](Cc1ccccc1)NC(=O)/C=C/C(=O)N[C@@H](C)C(=O)NCC(=O)N[C@@H](Cc1ccccc1)C(=O)O)c1ccccc1)C(C)C)C(N)=O` (HELM PEPTIDE1{[C[C@H](NC(=O)/C=C/C(=O)[*:2])C(=O)NCC(=O)N[C@@H](Cc1ccccc1)C(=O)O].F.[Phg].V.V.[am]}$$$$V2.0), in that order: 58% and 77%.
On the same counts, the results for `CC(C)[C@H](NC(=O)[C@H](C)NC(=O)[C@H](Cc1ccccc1)NC(=O)[C@H](Cc1ccccc1)NC(=O)/C=C/C(=O)NCC(=O)NCC(=O)N[C@@H](Cc1ccccc1)C(=O)O)C(N)=O` (HELM PEPTIDE1{[O=C(/C=C/C(=O)[*:2])NCC(=O)NCC(=O)N[C@@H](Cc1ccccc1)C(=O)O].F.F.A.V.[am]}$$$$V2.0) are 43% and 47%.
Consider `CC(C)[C@H](NC(=O)[C@@H](NC(=O)[C@@H](NC(=O)[C@H](CC(N)=O)NC(=O)/C=C/C(=O)N[C@@H](C)C(=O)NCC(=O)N[C@@H](Cc1ccccc1)C(=O)O)c1ccccc1)C(C)C)C(N)=O` (HELM PEPTIDE1{[C[C@H](NC(=O)/C=C/C(=O)[*:2])C(=O)NCC(=O)N[C@@H](Cc1ccccc1)C(=O)O].N.[Phg].V.V.[am]}$$$$V2.0), for which the results for the inhibition in test [1] and in test [2] were 51% and 37%, respectively.
On the same counts, the results for `CC(C)[C@H](NC(=O)[C@H](C)NC(=O)[C@@H](NC(=O)[C@H](CCC(N)=O)NC(=O)/C=C/C(=O)NCC(=O)NCC(=O)N[C@@H](Cc1ccccc1)C(=O)O)c1ccccc1)C(N)=O` (HELM PEPTIDE1{[O=C(/C=C/C(=O)[*:2])NCC(=O)NCC(=O)N[C@@H](Cc1ccccc1)C(=O)O].Q.[Phg].A.V.[am]}$$$$V2.0) are 34% and 17%.
On the same counts, the results for `CC(C)[C@H](NC(=O)[C@@H](NC(=O)[C@@H](NC(=O)[C@H](CC(N)=O)NC(=O)/C=C/C(=O)NCC(=O)NCC(=O)N[C@@H](Cc1ccccc1)C(=O)O)c1ccccc1)C(C)C)C(N)=O` (HELM PEPTIDE1{[O=C(/C=C/C(=O)[*:2])NCC(=O)NCC(=O)N[C@@H](Cc1ccccc1)C(=O)O].N.[Phg].V.V.[am]}$$$$V2.0) are 50% and 45%.
For `CC(C)[C@H](NC(=O)[C@@H](NC(=O)[C@H](Cc1ccccc1)NC(=O)[C@H](CCC(N)=O)NC(=O)/C=C/C(=O)N[C@@H](C)C(=O)NCC(=O)N[C@@H](Cc1ccccc1)C(=O)O)C(C)C)C(N)=O` (HELM PEPTIDE1{[C[C@H](NC(=O)/C=C/C(=O)[*:2])C(=O)NCC(=O)N[C@@H](Cc1ccccc1)C(=O)O].Q.F.V.V.[am]}$$$$V2.0), in that order: 58% and 45%.
Turning to `CC(C)C[C@H](NC(=O)[C@H](CCC(N)=O)NC(=O)/C=C/C(=O)NCC(=O)NCC(=O)N[C@@H](Cc1ccccc1)C(=O)O)C(=O)N[C@H](C(=O)N[C@H](C(N)=O)C(C)C)C(C)C` (HELM PEPTIDE1{[O=C(/C=C/C(=O)[*:2])NCC(=O)NCC(=O)N[C@@H](Cc1ccccc1)C(=O)O].Q.L.V.V.[am]}$$$$V2.0), the inhibition in test [1] and in test [2] was 54% each time.
Regarding `CC(C)[C@H](NC(=O)[C@@H](NC(=O)[C@@H](NC(=O)[C@H](CCC(N)=O)NC(=O)/C=C/C(=O)N[C@@H](C)C(=O)NCC(=O)N[C@@H](Cc1ccccc1)C(=O)O)c1ccccc1)C(C)C)C(N)=O` (HELM PEPTIDE1{[C[C@H](NC(=O)/C=C/C(=O)[*:2])C(=O)NCC(=O)N[C@@H](Cc1ccccc1)C(=O)O].Q.[Phg].V.V.[am]}$$$$V2.0), the inhibition in test [1] was determined as 46%; in test [2], 34%.
On the same counts, the results for `CC(=O)NC[C@H](NC(=O)/C=C/C(=O)NCC(=O)NCC(=O)N[C@@H](Cc1ccccc1)C(=O)O)C(=O)N[C@H](C(=O)N[C@H](C(=O)N[C@H](C(N)=O)C(C)C)C(C)C)C1CCCCC1` ({Fumaroyl(GlyGlyPheOH)}-[Dap](Ac)[Chg]VV-NH2) are 52% and 52%.
Take `CC[C@H](C)[C@H](NC(=O)[C@H](CNC(C)=O)NC(=O)/C=C/C(=O)N[C@@H](C)C(=O)NCC(=O)N[C@@H](Cc1ccccc1)C(=O)O)C(=O)N[C@@H](C)C(=O)N[C@H](C(N)=O)C(C)C` (HELM PEPTIDE1{[C[C@H](NC(=O)/C=C/C(=O)[*:2])C(=O)NCC(=O)N[C@@H](Cc1ccccc1)C(=O)O].[O=C([C@H](CN[*:3])N[*:1])[*:2]].I.A.V.[am]}|PEPTIDE2{[ac]}$PEPTIDE1,PEPTIDE2,2:R3-1:R2$$$V2.0): the inhibition was determined as 28% in test [1] and 26% in test [2].
As for `CC(C)C[C@H](NC(=O)[C@@H](NC(=O)[C@H](CC(N)=O)NC(=O)/C=C/C(=O)N[C@@H](C)C(=O)NCC(=O)N[C@@H](Cc1ccccc1)C(=O)O)C1CCCCC1)C(=O)N[C@H](C(N)=O)C(C)C` (HELM PEPTIDE1{[C[C@H](NC(=O)/C=C/C(=O)[*:2])C(=O)NCC(=O)N[C@@H](Cc1ccccc1)C(=O)O].N.[O=C([C@@H](N[*:1])C1CCCCC1)[*:2]].L.V.[am]}$$$$V2.0), the results for the inhibition in test [1] and in test [2] were 40% and 66%, respectively.
On the same counts, the results for `CC(C)[C@H](NC(=O)[C@H](C)NC(=O)[C@@H](NC(=O)[C@H](CC(N)=O)NC(=O)/C=C/C(=O)N[C@@H](C)C(=O)NCC(=O)N[C@@H](Cc1ccccc1)C(=O)O)C1CCCCC1)C(N)=O` (HELM PEPTIDE1{[C[C@H](NC(=O)/C=C/C(=O)[*:2])C(=O)NCC(=O)N[C@@H](Cc1ccccc1)C(=O)O].N.[O=C([C@@H](N[*:1])C1CCCCC1)[*:2]].A.V.[am]}$$$$V2.0) are 45% and 36%.
On the same counts, the results for `CC(C)[C@H](NC(=O)[C@@H](NC(=O)[C@@H](NC(=O)[C@H](CCC(N)=O)NC(=O)/C=C/C(=O)NCC(=O)NCC(=O)N[C@@H](Cc1ccccc1)C(=O)O)c1ccccc1)C(C)C)C(N)=O` (HELM PEPTIDE1{[O=C(/C=C/C(=O)[*:2])NCC(=O)NCC(=O)N[C@@H](Cc1ccccc1)C(=O)O].Q.[Phg].V.V.[am]}$$$$V2.0) are 63% and 45%.
For `CC(C)[C@H](NC(=O)[C@H](C)NC(=O)[C@@H](NC(=O)[C@H](CC(N)=O)NC(=O)/C=C/C(=O)NCC(=O)NCC(=O)N[C@@H](Cc1ccccc1)C(=O)O)c1ccccc1)C(N)=O` (HELM PEPTIDE1{[O=C(/C=C/C(=O)[*:2])NCC(=O)NCC(=O)N[C@@H](Cc1ccccc1)C(=O)O].N.[Phg].A.V.[am]}$$$$V2.0), in that order: 64% and 48%.
Consider `CC[C@H](C)[C@H](NC(=O)[C@H](Cc1ccccc1)NC(=O)/C=C/C(=O)N[C@@H](C)C(=O)NCC(=O)N[C@@H](Cc1ccccc1)C(=O)O)C(=O)N[C@H](C(=O)N[C@H](C(N)=O)C(C)C)C(C)C` (HELM PEPTIDE1{[C[C@H](NC(=O)/C=C/C(=O)[*:2])C(=O)NCC(=O)N[C@@H](Cc1ccccc1)C(=O)O].F.I.V.V.[am]}$$$$V2.0), for which the inhibition came to 45% in test [1] and 43% in test [2].
For `CC(C)[C@H](NC(=O)[C@H](C)NC(=O)[C@@H](NC(=O)[C@H](CCC(N)=O)NC(=O)/C=C/C(=O)NCC(=O)NCC(=O)N[C@@H](Cc1ccccc1)C(=O)O)C1CCCCC1)C(N)=O` (HELM PEPTIDE1{[O=C(/C=C/C(=O)[*:2])NCC(=O)NCC(=O)N[C@@H](Cc1ccccc1)C(=O)O].Q.[O=C([C@@H](N[*:1])C1CCCCC1)[*:2]].A.V.[am]}$$$$V2.0), in that order: 40% and 31%.
For `CC[C@H](C)[C@H](NC(=O)[C@H](Cc1ccccc1)NC(=O)/C=C/C(=O)NCC(=O)NCC(=O)N[C@@H](Cc1ccccc1)C(=O)O)C(=O)N[C@@H](C)C(=O)N[C@H](C(N)=O)C(C)C` (HELM PEPTIDE1{[O=C(/C=C/C(=O)[*:2])NCC(=O)NCC(=O)N[C@@H](Cc1ccccc1)C(=O)O].F.I.A.V.[am]}$$$$V2.0), in that order: 52% and 30%.
